# Measured values: ChEMBL document CHEMBL1154487, “Synthesis, chemical and biological studies on new Fe(3+)-glycosilated beta-diketo complexes for the treatment of iron deficiency” (Eur J Med Chem, 2008)
# Calls of active or inactive are those of the source. No cut-off for these calls is given here.
# Assays:
# [1] = Chemical stability in phosphate buffer at pH 7 after 8 hrs; type: physicochemical
# In short: (§1)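 The ligand was held at 5×10−5 M in 10−2 M phosphate buffer, pH 7, at 37 °C and constant ionic strength. Degradation was followed as the change in absorbance at 345 nm. First-order kinetics were taken from ln(At/A0) versus time.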
# [2] = Chemical stability in phosphate buffer at pH 7; type: physicochemical; in short: as §1
# [3] = Protonation constant, pKa by spectrophotometric method; type: physicochemical
# In short: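 Aqueous ligand solutions (2.5×10−5 M) were titrated spectrophotometrically, adjusting pH from 1 to 11 with concentrated NaOH or HCl. The UV absorbance maximum (320–365 nm) was followed versus pH. Protonation constants were computed from the spectral data.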
# [4] = Protonation constant, pKa by potentiometric method; type: physicochemical
# In short: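 Potentiometric titration of 3×10−3 M ligand in water at 25.0 °C, ionic strength 0.1 M (NaNO3), under nitrogen. The titrant was 1×10−2 M NaOH, over pH 2–10, with 600–720 s per point. At least 10 titrations of 40 points each were run, and constants were refined by least squares.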
# [5] = Octanol-water partition coefficient, log P after 4 hrs by shake flask method; type: physicochemical
# In short: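 Shake-flask method at pH 7.0 (phosphate buffer). Water presaturated with n-octanol was mixed with the ligand or the Fe:L 1:3 system (10−4 M stock) and shaken at 37 °C for 4 h. After phase separation, aqueous concentration was measured spectrophotometrically. Log P is the log of the octanol/water concentration ratio.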
# [6] = Cytotoxicity against african green monkey Vero cells at 800 uM; type: cell-based; conditions: chlorocebus sabaeus, read-out: INH
# In short: (§2)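 Vero cells (African green monkey kidney) were grown in MEM with 10% heat-inactivated FCS at 37 °C in 5% CO2. Cells were seeded at 4×10^4 cells/well and grown 72 h with a range of compound concentrations. They were then methanol-fixed, stained with crystal violet, and the dye was extracted into acidic isopropanol and read at 540 nm. Survival is % of untreated control, mean ± SD of 3 experiments, each in triplicate.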
# [7] = Cytotoxicity against african green monkey Vero cells at 600 uM; type: cell-based; conditions: chlorocebus sabaeus, read-out: INH; in short: as §2
# Vero [8] = experiment: Cytotoxicity against african green monkey Vero cells; type: cell-based; conditions: Chlorocebus sabaeus; in short: as §2
# [9] = Amount of free iron in Fe3+/ligand system at pH 2; conditions: buffer
# Liver microsomes [10] = experiment: Antioxidant activity against ferric ion (Fe3+-ADP)-induced lipid peroxidation in rat liver microsomes after 30 mins; conditions: Microsome
# Vero [11] = experiment: Cytotoxicity against african green monkey Vero cells at 400 uM; type: cell-based; conditions: chlorocebus sabaeus; in short: as §2
# Liver microsomes [12] = experiment: Antioxidant activity against ferric ion (Fe3+-ADP)-induced lipid peroxidation in rat liver microsomes; conditions: Microsome
# [13] = Chemical stability in phosphate buffer at pH 7 after 1 hr; type: physicochemical; conditions: pH 7, 1 h
# [14] = Cytotoxicity against african green monkey Vero cells at 5 uM; type: cell-based; conditions: chlorocebus sabaeus, read-out: INH
# [15] = Cytotoxicity against african green monkey Vero cells at 10 uM; type: cell-based; conditions: chlorocebus sabaeus, read-out: INH
SMILES,Degradation % at 8 h [1],half-life [2],pKa [3],pKa [4],logP at 4 h [5],cytotoxicity at 800 µM [6],cytotoxicity at 600 µM [7],IC50 (Vero [8]),Activity [9],Activity (Liver microsomes [10]),Activity (Vero [11]),Activity (Liver microsomes [12]),Stability [13],cytotoxicity at 5 µM [14],cytotoxicity at 10 µM [15]
COc1cc(/C=C/C(O)=C/C(C)=O)ccc1O[C@@H]1O[C@H](CO)[C@@H](O)[C@H](O)[C@H]1O,< 10%,> 100 h,8.73,8.75,0.13,65%,40%,700 µM,40%,Active,,,,,
O=C(O)[C@H](O)[C@@H](O)[C@H](O)[C@H](O)CO [GLUCONIC ACID],,,,,,,,,60%,,,,,,
CC(=O)/C=C(O)/C=C/c1ccc(O[C@@H]2O[C@H](CO)[C@@H](O)[C@H](O)[C@H]2O)c(O)c1,< 10%,> 100 h,8.03,8.03,0.32,20%,,,20%,,10%,inactive,,,
COc1cc(/C=C/C(=O)CC(=O)/C=C/c2ccc(O)c(OC)c2)ccc1O [CURCUMIN],,0.167 h,,,,,,,,,,,Unstable,10%,20%
CC(=O)/C=C(O)/C=C/c1ccc(O[C@@H]2O[C@H](CO)[C@@H](O)[C@H](O)[C@H]2O)cc1,< 10%,> 100 h,9.22,9.26,0.39,40%,2%,,30%,,,inactive,,,
